Screening results (PubChem)
An excerpt weighted towards active compounds, which were near 1% of everything screened.
BAP1 block – inhibitors of BAP1 deubiquitinase, primary screen, biochemical, Ub-AMC fluorescence, kinetic; 72,000 tested, 0.48% active; calls only at 20 µM; recombinant BAP1, Ub-AMC hydrolysis fluorescence kinetic; active compounds read low;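 active = activity remaining at or below 50% of control, provided the compound also passes the data quality filters; inactive = the rest, including low values that fail the filters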;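 note: 100% = DMSO wells rate and 0% = substrate alone blank rate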
AP ELISA ortho – alternative complement pathway inhibitors, primary screen, biochemical, ELISA, human serum, orthogonally pooled compounds. 62,000 tested, 0.08% active. inhibition, % at 5 µM. LPS-coated ELISA, C3 deposition; tested in compound mixtures;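 active = inhibition above 30% in each of the two pooled mixtures holding the compound, so the lower value exceeds 30%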;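 note: 0% = serum in Mg-EGTA without compound and 100% = EDTA serum blank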
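Assay system: human serum alternative complement pathway, C3 deposition on LPS-coated wells; Dosing: 5 µM per compound in ten-compound mixtures; Detection: Anti-C3 ELISA, OD 450 nm; Buffer or medium: Mg2+-EGTA GVB++ buffer containing human serum at 1:15 dilution; Timing: 1 h at 37 °C; Replication: two different pools per compound.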
FXIIa mix inh – human factor XIIa inhibitors, primary screen, biochemical, pooled compound mixtures, fluorogenic substrate | Coagulation factor XII (Homo sapiens), P00748 | purified FXIIa | inhibition, % at 5 µM | 62,000 tested, 0.2% active | AID 684, 2007;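 note: 0% = enzyme without compound and 100% = no enzyme blank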
HePTP inh – inhibitors of human HePTP phosphatase, primary screen, biochemical, absorbance, leukemia target | Tyrosine-protein phosphatase non-receptor type 7 (Homo sapiens), P35236 | recombinant HePTP phosphatase activity, OD absorbance | inhibition, % at 20 µM | 110,000 tested, 0.64% active; in the data active = inhibition above about 50%; inconclusive = no clear call, values can overlap the other calls;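 note: plate controls were vehicle for no effect and reference inhibitor for full effect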
Target sequence (P35236 whole entry, looked up): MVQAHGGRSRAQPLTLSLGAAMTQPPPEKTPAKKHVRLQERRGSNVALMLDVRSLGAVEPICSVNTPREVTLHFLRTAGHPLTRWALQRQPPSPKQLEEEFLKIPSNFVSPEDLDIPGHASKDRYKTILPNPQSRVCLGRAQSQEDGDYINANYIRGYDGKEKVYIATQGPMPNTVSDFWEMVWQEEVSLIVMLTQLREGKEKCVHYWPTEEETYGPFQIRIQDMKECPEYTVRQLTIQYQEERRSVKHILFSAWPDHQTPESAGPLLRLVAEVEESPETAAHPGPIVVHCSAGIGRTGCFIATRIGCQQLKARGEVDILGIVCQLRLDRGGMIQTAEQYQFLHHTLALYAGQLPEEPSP
FXIa inh mix – FXIa protease inhibitors in compound pools, primary screen, biochemical, 10-compound mixtures; purified FXIa, fluorogenic substrate, pooled mixtures; AID 680, 2007; 62,000 tested, 0.19% active; inhibition, % at 5 µM; Coagulation factor XI (Homo sapiens), P03951;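 note: each value is inhibition by a whole ten-compound pool holding the compound; 0% = enzyme with no mixture and 100% = wells lacking enzyme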
BAP1 inh conf – BAP1 deubiquitinase inhibitors, hit retest, confirmation, orthogonal assay, biochemical, Ub-ethyl ester substrate, HPLC readout | shares compounds with BAP1 block | purified BAP1, Ub-ethyl ester hydrolysis; active compounds read low | % of control activity, % at 20 µM | 310 tested, 8% active;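 active = percent of control activity at or below 60%; inconclusive = HPLC trace unusable from injection failure or solvent front hiding peaks; inactive = the rest, plus ubiquitin peak ratio over a set limit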
Numbers without * were called inactive; i = inactive; ? = inconclusive; nt = no result shown; + = active, no number. Cut-off read from the data, not from the text of the source, unless noted: active = inhibition above about 20% (passing the limit was not always enough); inactive = the rest.

SMILES	BAP1 block	AP ELISA ortho	FXIIa mix inh	HePTP inh	FXIa inh mix	BAP1 inh conf
C/C=C/C=C(/NC(=O)c1ccccc1)C(=O)Nc1cccc(C)c1	nt	nt	nt	-18	nt	nt
O=C(Nc1ccccc1F)c1cc(-c2ccco2)nc2ccccc12	nt	nt	nt	24	nt	nt
COC(=O)CCC(=O)Nc1ccc([N+](=O)[O-])cc1C	nt	nt	nt	8	nt	nt
CCCc1cc(=O)oc2cc(C)c(CN3CCCC3)c(O)c12	+	10	1	-3	0	116
CCCN1C(=O)C(=Cc2nc3ccccc3c(=O)n2CC)c2cc(Br)ccc21	nt	nt	nt	5	nt	nt
Cc1ccc(Cl)cc1NC(=O)C(=O)NCCO	nt	nt	nt	11	nt	nt
COc1ccc(-n2c(SCC(=O)Nc3ccc4c(c3)OCO4)nc3c(c2=O)SCC3)cc1	+	28	3	4	7	105
Cc1cc(NC(=O)c2cn(C3CCCCC3)c(=O)c3c2c2ccccc2n3C)no1	+	7	17	-15	-4	102
CCOc1c(C=C2C(=O)NC(=O)NC2=O)cccc1OC	nt	nt	nt	-8	nt	nt
CC1CCN(C(=O)c2ccccc2NC(=O)c2ccco2)CC1	nt	nt	nt	103*	nt	nt
Cc1ccccc1N1CCN(c2ncnc3c2cnn3Cc2ccc(Cl)cc2)CC1	+	17	-18	-8	5	140
COc1cc(OC)nc(NC(=O)CSc2nc3ccccc3o2)n1	+	8	2	3	6	84
O=C(NCc1ccccc1)c1ccc(CN2CCN(Cc3ccccc3)CC2)cc1	nt	nt	nt	4	nt	nt
CCOC(=O)c1sc(NC(=O)c2noc3c2CCCC3)c(C(=O)OCC)c1C	+	1	0	7	2	i
O=C1NC(=S)N(c2ccccc2)C(=O)/C1=C/c1ccc(-c2ccc(Cl)c(C(=O)O)c2)o1	nt	nt	nt	23	nt	nt
CC(=O)Nc1ccc(NC(=O)c2c(Cl)cccc2Cl)cc1	nt	nt	nt	-4	nt	nt
O=C(O)CCN1C(=O)/C(=C/c2ccc(-c3ccc([N+](=O)[O-])cc3)o2)SC1=S	nt	nt	nt	5	nt	nt
O=C(Nc1ccccn1)c1ccc(CN(c2ccccc2)S(=O)(=O)c2ccccc2)cc1	nt	nt	nt	12	nt	nt
O=C1[C@H]2[C@@H](C(=O)N1c1cc(Cl)cc(Cl)c1)[C@]1(C(=O)Nc3ccccc31)N1CCC[C@@H]21	+	16	2	4	6	95
CCOC(=O)c1[nH]c(CSc2nnc(-c3ccc(OC)cc3)o2)c(C(=O)OCC)c1C	+	-3	-7	3	7	138
CCOC(=O)c1c(NC(=O)c2ccc(N3C(=O)CCC3=O)cc2)sc2c1CCCC2	nt	nt	nt	-15	nt	nt
CCOC(=O)C1CCN(c2nc3cc(OC)ccc3cc2C#N)CC1	+	14	20	7	3	117
C/C(=N\NC(=O)c1cc(-c2ccco2)[nH]n1)c1ccc(O)cc1	nt	nt	nt	7	nt	nt
COc1ccc(-c2cc3c(=O)n(CC(=O)NC4CCN(Cc5ccccc5)CC4)ncn3n2)cc1	+	-9	2	2	-3	87
CCc1ccc(-c2nnc(-c3ccccc3Cl)o2)cc1	nt	nt	nt	4	nt	nt
SMILES	BAP1 block	AP ELISA ortho	FXIIa mix inh	HePTP inh	FXIa inh mix	BAP1 inh conf
CCCc1ccc(Oc2c(-c3ccc(O)c(C)c3O)n[nH]c2C)cc1	+	6	-17	-6	12	64
CCCCS(=O)CC(O)COc1ccccc1 (stereo unspecified)	nt	nt	nt	-4	nt	nt
CCOc1ccc(C2=C/C(=C/c3ccc(C)o3)C(=O)O2)cc1	nt	nt	nt	-4	nt	nt
COc1ccc(NC(=O)Nc2ccccc2C(N)=O)cc1OC	i	-1	8	12	0	nt
O=C(CCSc1nnc2scc(-c3ccccc3)n12)Nc1nc(-c2ccccc2)ns1	+	7	21	-10	3	126
Cc1ccn2cc(-c3ccccc3)nc2c1	i	nt	nt	nt	nt	nt
COc1ccc(NC(=O)C(NC(=O)c2ccccc2)C23CC4CC(CC(C4)C2)C3)cc1 (stereo unspecified)	nt	nt	nt	-8	nt	nt
Cc1ccc(NC(=O)N2CCC(C(=O)NCCC3=CCCCC3)CC2)cc1	+	13	-21	12	3	67
